Reference: ChEMBL document CHEMBL4689842, “EUbOPEN Chemogenomics Library wave 1” (2021)

Legend:
Format in all cases: toxicity, cell-based
Fibroblast [1] = test: Multiplex assay against human fibroblast
Method in brief: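 Cells stained live at seeding with Hoechst33342, BioTracker Green Microtubule Cytoskeleton Dye, MitoTracker Red and Annexin V Alexa Fluor 680 were imaged on a CQ1 microscope at 37°C and 5% CO2 after compound addition. Their classification by CellPathfinder machine-learning gating ran from Hoechst high-intensity objects versus normal cells, to healthy, pyknosed or fragmented nuclei among normal cells, to mitotic or apoptotic among pyknosed cells. Tubulin, mitochondrial-mass and membrane-permeability phenotypes are per cents of healthy-nucleus cells.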

U2OS = test: Incucyte cell viability with U2OS; conditions: human, 10 µM, compound concentration 10 uM; further: filed as whole numbers so only -1 and 0 and 1 occur
Fibroblast [2] = test: Incucyte cell viability with human fibroblast; conditions: 10 µM, compound concentration 10 uM; further: filed as whole numbers so only -1 and 0 and 1 occur
HEK-293T = test: Incucyte cell viability with HEK293T; conditions: human, 10 µM, compound concentration 10 uM; further: filed as whole numbers so only -1 and 0 and 1 occur
[3] = 12 h, 1 µM, compound concentration 1 uM, replicate 1
[4] = 12 h, 1 µM, compound concentration 1 uM, replicate 2
[5] = 12 h, 10 µM, compound concentration 10 uM, replicate 1
[6] = 12 h, 10 µM, compound concentration 10 uM, replicate 2
[7] = 24 h, 1 µM, compound concentration 1 uM, replicate 1
[8] = 24 h, 1 µM, compound concentration 1 uM, replicate 2
[9] = 24 h, 10 µM, compound concentration 10 uM, replicate 1
[10] = 24 h, 10 µM, compound concentration 10 uM, replicate 2
[11] = 48 h, 1 µM, compound concentration 1 uM, replicate 1
[12] = 48 h, 1 µM, compound concentration 1 uM, replicate 2
[13] = 48 h, 10 µM, compound concentration 10 uM, replicate 1
[14] = 48 h, 10 µM, compound concentration 10 uM, replicate 2
[15] = 6 h, replicate number 1, timepoint 6 hours
[16] = 12 h, replicate number 1, timepoint 12 hours
[17] = 18 h, replicate number 1, timepoint 18 hours
[18] = 24 h, replicate number 1, timepoint 24 hours
[19] = 0 h, replicate number 1, timepoint 0 hours

## N#Cc1cccc(C(=O)Nc2cc(-c3ccccc3)nn2-c2ccccc2)c1
Fibroblast [1]; [3]
  Population Apoptotic (%): 66%
  Population Fragmented Nuclei (%): 21%
  Population Healthy Nuclei (%): 48%
  Population Hoechst High Intensity Objects (%): 11%
  Population Membrane Permeable-Phenotype (%): 22%
  Population Mitochondria Different-Phenotype (%): 6%
  Population Mitotic Cells (%): 34%
  Population Normal (%): 88%
  Population Pyknosed Nuclei (%): 30%
  Population Tubulin-Different-Phenotype (%): 48%
  Total Cell Count: 186
Fibroblast [1]; [4]
  Population Apoptotic (%): 16%
  Population Fragmented Nuclei (%): 5%
  Population Healthy Nuclei (%): 84%
  Population Hoechst High Intensity Objects (%): 3%
  Population Membrane Permeable-Phenotype (%): 6%
  Population Mitochondria Different-Phenotype (%): 8%
  Population Mitotic Cells (%): 83%
  Population Normal (%): 96%
  Population Pyknosed Nuclei (%): 10%
  Population Tubulin-Different-Phenotype (%): 16%
  Total Cell Count: 59
Fibroblast [1]; [5]
  Population Apoptotic (%): 50%
  Population Fragmented Nuclei (%): 15%
  Population Healthy Nuclei (%): 42%
  Population Hoechst High Intensity Objects (%): 8%
  Population Membrane Permeable-Phenotype (%): 23%
  Population Mitochondria Different-Phenotype (%): 15%
  Population Mitotic Cells (%): 50%
  Population Normal (%): 91%
  Population Pyknosed Nuclei (%): 42%
  Population Tubulin-Different-Phenotype (%): 82%
  Total Cell Count: 134
Fibroblast [1]; [6]
  Population Apoptotic (%): 45%
  Population Fragmented Nuclei (%): 9%
  Population Healthy Nuclei (%): 60%
  Population Hoechst High Intensity Objects (%): 9%
  Population Membrane Permeable-Phenotype (%): 15%
  Population Mitochondria Different-Phenotype (%): 84%
  Population Mitotic Cells (%): 55%
  Population Normal (%): 90%
  Population Pyknosed Nuclei (%): 30%
  Population Tubulin-Different-Phenotype (%): 97%
  Total Cell Count: 72
Fibroblast [1]; [7]
  Population Apoptotic (%): 47%
  Population Fragmented Nuclei (%): 17%
  Population Healthy Nuclei (%): 49%
  Population Hoechst High Intensity Objects (%): 8%
  Population Membrane Permeable-Phenotype (%): 34%
  Population Mitochondria Different-Phenotype (%): 6%
  Population Mitotic Cells (%): 52%
  Population Normal (%): 91%
  Population Pyknosed Nuclei (%): 33%
  Population Tubulin-Different-Phenotype (%): 69%
  Total Cell Count: 180
Fibroblast [1]; [8]
  Population Apoptotic (%): 14%
  Population Fragmented Nuclei (%): 3%
  Population Healthy Nuclei (%): 86%
  Population Hoechst High Intensity Objects (%): 4%
  Population Membrane Permeable-Phenotype (%): 1%
  Population Mitochondria Different-Phenotype (%): 8%
  Population Mitotic Cells (%): 85%
  Population Normal (%): 95%
  Population Pyknosed Nuclei (%): 10%
  Population Tubulin-Different-Phenotype (%): 7%
  Total Cell Count: 68
Fibroblast [1]; [9]
  Population Apoptotic (%): 45%
  Population Fragmented Nuclei (%): 20%
  Population Healthy Nuclei (%): 39%
  Population Hoechst High Intensity Objects (%): 6%
  Population Membrane Permeable-Phenotype (%): 36%
  Population Mitochondria Different-Phenotype (%): 4%
  Population Mitotic Cells (%): 54%
  Population Normal (%): 93%
  Population Pyknosed Nuclei (%): 39%
  Population Tubulin-Different-Phenotype (%): 93%
  Total Cell Count: 119
Fibroblast [1]; [10]
  Population Apoptotic (%): 42%
  Population Fragmented Nuclei (%): 9%
  Population Healthy Nuclei (%): 67%
  Population Membrane Permeable-Phenotype (%): 30%
  Population Mitochondria Different-Phenotype (%): 71%
  Population Mitotic Cells (%): 57%
  Population Pyknosed Nuclei (%): 22%
  Population Tubulin-Different-Phenotype (%): 95%
  Total Cell Count: 66
Fibroblast [1]; [11]
  Population Apoptotic (%): 57%
  Population Fragmented Nuclei (%): 31%
  Population Healthy Nuclei (%): 44%
  Population Hoechst High Intensity Objects (%): 12%
  Population Membrane Permeable-Phenotype (%): 26%
  Population Mitochondria Different-Phenotype (%): 3%
  Population Mitotic Cells (%): 42%
  Population Normal (%): 87%
  Population Pyknosed Nuclei (%): 24%
  Population Tubulin-Different-Phenotype (%): 50%
  Total Cell Count: 166
Fibroblast [1]; [12]
  Population Apoptotic (%): 0%
  Population Fragmented Nuclei (%): 28%
  Population Healthy Nuclei (%): 69%
  Population Hoechst High Intensity Objects (%): 8%
  Population Membrane Permeable-Phenotype (%): 12%
  Population Mitochondria Different-Phenotype (%): 5%
  Population Mitotic Cells (%): 100%
  Population Normal (%): 91%
  Population Pyknosed Nuclei (%): 1%
  Population Tubulin-Different-Phenotype (%): 57%
  Total Cell Count: 112
Fibroblast [1]; [13]
  Population Apoptotic (%): 41%
  Population Fragmented Nuclei (%): 30%
  Population Healthy Nuclei (%): 40%
  Population Hoechst High Intensity Objects (%): 12%
  Population Membrane Permeable-Phenotype (%): 28%
  Population Mitochondria Different-Phenotype (%): 4%
  Population Mitotic Cells (%): 58%
  Population Normal (%): 87%
  Population Pyknosed Nuclei (%): 28%
  Population Tubulin-Different-Phenotype (%): 95%
  Total Cell Count: 126
Fibroblast [1]; [14]
  Population Apoptotic (%): 23%
  Population Fragmented Nuclei (%): 45%
  Population Healthy Nuclei (%): 45%
  Population Hoechst High Intensity Objects (%): 34%
  Population Membrane Permeable-Phenotype (%): 25%
  Population Mitochondria Different-Phenotype (%): 1%
  Population Mitotic Cells (%): 76%
  Population Normal (%): 65%
  Population Pyknosed Nuclei (%): 9%
  Total Cell Count: 214
U2OS; 0 h, replicate number 2, timepoint 0 hours
  Growth Rate: 0
U2OS; [15]
  Growth Rate: 0
U2OS; [16]
  Growth Rate: 0
U2OS; 12 h, replicate number 2, timepoint 12 hours
  Growth Rate: 1
U2OS; [17]
  Growth Rate: 0
U2OS; [18]
  Growth Rate: 0
Fibroblast [2]; [19]
  Growth Rate: 0
Fibroblast [2]; [15]
  Growth Rate: 0
Fibroblast [2]; [16]
  Growth Rate: 0
Fibroblast [2]; [17]
  Growth Rate: 0
Fibroblast [2]; 18 h, replicate number 2, timepoint 18 hours
  Growth Rate: 1
Fibroblast [2]; [18]
  Growth Rate: 0
Fibroblast [2]; 24 h, replicate number 2, timepoint 24 hours
  Growth Rate: 1
HEK-293T; [19]
  Growth Rate: 0
HEK-293T; [15]
  Growth Rate: 0
HEK-293T; [16]
  Growth Rate: 0
HEK-293T; [17]
  Growth Rate: 0
HEK-293T; [18]
  Growth Rate: 0
